Reference: ChEMBL document CHEMBL4177753, “Structural Modification of Natural Product Ganomycin I Leading to Discovery of a α-Glucosidase and HMG-CoA Reductase Dual Inhibitor Improving Obesity and Metabolic Dysfunction in Vivo” (J Med Chem, 2018)
Active and inactive are the calls of the source.

What was measured:
Mus musculus [1] = assay: Hypoglycemic activity in ob/ob mouse assessed as decrease in blood glucose AUC at 0.3 to 3 mg/kg administered daily via oral gavage for 27 days by ITT; format: functional, organism-based
Method in brief: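 Male ob/ob or high-fat-diet C57BL/6J mice dosed daily by gavage at 0.3–3.0 mg/kg. OGTT: glucose 2 g/kg orally after overnight fast. ITT: insulin 0.6 U/kg i.p. after 4 h fast. Glucometer readings at 0, 40, 80 and 120 min; AUC computed from the curves.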

Mus musculus [2] = assay: Decrease in nitrate levels in ob/ob mouse colonic lumen at 3 mg/kg administered daily via oral gavage for 31 days by Griess assay; format: functional, organism-based
Method in brief: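 Male ob/ob mice dosed daily by gavage in soybean vehicle. Nitrate measured in intestinal contents by Griess assay.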

Mus musculus [3] = assay: Antifibrotic activity in ob/ob mouse assessed as decrease in hepatic hydroxyproline levels at 3 mg/kg administered daily via oral gavage for 31 days; format: functional, organism-based
Oscillibacter = assay: Decrease in Oscillibacter levels in cecum of ob/ob mouse at 3 mg/kg administered daily via oral gavage for 31 days by 16S rRNA gene high-throughput sequencing method; format: functional, organism-based
Method in brief: (§1)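 Male ob/ob mice dosed daily by gavage at 1.0 or 3.0 mg/kg, compared with vehicle group. DNA extracted from about 150 mg caecum contents. 16S rRNA V3–V4 region amplified and sequenced on Illumina HiSeq PE250. Community compared by NMDS/MRPP; discriminant taxa identified by LEfSe.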

Betaproteobacteria = assay: Decrease in Betaproteobacteria levels in cecum of ob/ob mouse at 1 to 3 mg/kg administered daily via oral gavage for 31 days by 16S rRNA gene high-throughput sequencing method; format: functional, organism-based; method in brief: as §1
Mus musculus [4] = assay: Reduction of plasma LPS levels in antibiotic-treated ob/ob mouse at 3 mg/kg administered daily via oral gavage for 3 weeks by ELISA; format: functional, organism-based
Method in brief: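 Male ob/ob mice treated daily by gavage (soybean vehicle); plasma LPS and TNF-α quantified by ELISA kits. For antibiotic groups, ob/ob mice first received an oral antibiotic cocktail (ampicillin 1 g/L, vancomycin, neomycin, gentamycin, erythromycin) for three weeks, then 3.0 mg/kg/day; n = 8 per group.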

Mus musculus [5] = assay: Upregulation of occludin mRNA expression in ob/ob mouse ileum at 3 mg/kg administered daily via oral gavage for 31 days by RNA-seq analysis; format: functional, organism-based
Alphaproteobacteria = assay: Decrease in Alphaproteobacteria levels in cecum of ob/ob mouse at 1 to 3 mg/kg administered daily via oral gavage for 31 days by 16S rRNA gene high-throughput sequencing method; format: functional, organism-based; method in brief: as §1
Mus musculus [6] = assay: Hypolipidemic activity in ob/ob mouse assessed as decrease in liver free fatty acid levels at 0.3 to 3 mg/kg administered daily via oral gavage for 31 days; format: functional, organism-based
Mus musculus [7] = assay: Reduction of liver TNF-alpha levels in ob/ob mouse at 3 mg/kg administered daily via oral gavage for 31 days by DAPI staining/immunofluorescence-based confocal microscopic method; format: functional, organism-based
Method in brief: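 Liver from ob/ob mice dosed at 3.0 mg/kg by gavage; tissue methanol-fixed, blocked in PBS with 5% BSA, stained with anti-TNFα (1:200) and Alexa Fluor 610 secondary (1:250), nuclei with DAPI; confocal imaging, per-cell TNFα expression quantified.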

[8] = Inhibition of rat small intestinal mucosal alpha-glucosidase using p-nitrophenyl-alpha-D-glucopyranoside as substrate by HPLC method
Method in brief: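 Rat intestinal α-glucosidase; after incubation the product 4-nitrophenol is quantified at once by HPLC (gradient from 20% acetonitrile in water with 0.1‰ TFA to 100% acetonitrile over 10 min). Each concentration run 3 times in parallel; % inhibition from peak areas versus control minus control blank; IC50 from the concentration series.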

Mus musculus [9] = assay: Antiobesity activity in ob/ob mouse assessed as reduction in weight gain at 3 mg/kg administered daily via oral gavage for 31 days relative to vehicle-treated control; format: functional; design: scale not given: the % may be the effect or the level left
Method in brief: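 Male ob/ob mice, n = 10 per group, grouped by blood glucose and body weight. Daily gavage at 0.3, 1.0 or 3.0 mg/kg in soybean vehicle, with soybean vehicle controls and C57BL/6J controls. Body weight, cumulative food intake, LEE index, fat mass and lean mass recorded. Mean ± SEM, one-way ANOVA with Tukey test.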

Mus musculus [10] = assay: Hypolipidemic activity in antibiotic-treated ob/ob mouse assessed as decrease in plasma triglycerides levels at 3 mg/kg administered daily via oral gavage for 3 weeks; format: functional, organism-based
Method in brief: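 Male ob/ob mice pretreated three weeks with ampicillin (1 g/L), vancomycin, neomycin, gentamycin and erythromycin. Groups of n = 8 given 3.0 mg/kg/day orally in soybean vehicle versus vehicle. Plasma and hepatic lipids, fasting glucose, OGTT (glucose 2 g/kg after overnight fast) and HbA1c measured.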

Mus musculus [11] = assay: Antiobesity activity in antibiotic-treated ob/ob mouse assessed as reduction in weight gain at 3 mg/kg administered daily via oral gavage for 3 weeks; format: functional, organism-based
Method in brief: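 Male ob/ob mice given drinking water with ampicillin (1 g/L), vancomycin and other antibiotics for three weeks. Groups of n = 8 were dosed at 3.0 mg/kg/day by mouth in soybean vehicle, alongside non-antibiotic ob/ob groups. Weight gain and food intake recorded.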

CC(C)=CCC/C(C)=C/CCC1=C[C@H](c2ccc(C(C)(C)C)cc2)OC1=O
68%: Activity (Mus musculus [9])
inactive: Activity (Mus musculus [4])
active: Activity (Mus musculus [1]) | Activity (Mus musculus [2]) | Activity (Mus musculus [3]) | Activity (Oscillibacter) | Activity (Betaproteobacteria) | Activity (Mus musculus [5]) | Activity (Alphaproteobacteria) | Activity (Mus musculus [6]) | Activity (Mus musculus [7]) | Activity (Mus musculus [10]) | Activity (Mus musculus [11])
40 nM: IC50 [8]
